Our source for the Activity, Activity_index and Stability values is ChEMBL document CHEMBL5104216, “Fragment-Sized Thiazoles in Fragment-Based Drug Discovery Campaigns: Friend or Foe?” (ACS Med Chem Lett, 2022).

Each structure is given as a SMILES string.

The test system of data set [1] is Mycobacterium tuberculosis. The experiment in a line: Inhibition of Mycobacterium tuberculosis MetAP1a assessed as residual activity at 625 uM using L-methionine 7-amido-4-methylcoumarin as fluorogenic substrate and measured by fluorescence based assay. The gist of the method: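 Kinetic fluorescence assay in which the enzyme hydrolyses L-methionine 7-amido-4-methylcoumarin to fluorescent 7-amino-4-methylcoumarin. Compounds were tested at 500–625 μM, and activity was called at <50% residual activity. Spectral interference was checked by measuring absorbance at the excitation and emission wavelengths and compound autofluorescence.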

The nature of data set [2]: Redox activity of compound assessed as redox index at 100 uM measured by H2DCFDA assay. It is filed as physicochemical. The procedure, abridged:
(§1)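 Reactive oxygen species, with or without the reducing agent TCEP, detected with the fluorescent probe H2DCFDA. Compound spectral interference (autofluorescence) checked under the assay conditions.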

A short description of data set [3]: Redox activity of compound assessed as redox index at 10 uM measured by resazurin assay. Format: physicochemical. The procedure, abridged:
(§2)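 Free radicals formed by redox cycling with DTT detected with resazurin by fluorimetric read-out. Spectral interference checked.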
In general terms: The colour change of resazurin is a common sign of viable cells or microbes.

Data set [4] is described as follows: Redox activity of compound assessed as redox index at 100 uM in presence of 1 mM DTT measured by HRP-PR assay. Format: physicochemical. The procedure, abridged:
(§3)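 H2O2 from redox cycling, with or without DTT, detected with horseradish peroxidase-phenol red (HRP-PR).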

Data set [5] has as its target D-alanine--D-alanine ligase B (Escherichia coli K-12) (UniProt P07862). Briefly: Inhibition of recombinant Escherichia coli DdlB assessed as residual activity at 500 uM using D-alanine as substrate incubated for 20 mins and measured by malachite green based colorimetric assay relative to control. The procedure, abridged: (§4)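 Screened at 500–625 μM with malachite green colorimetric read-out. Activity threshold was <50% residual activity.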

The nature of data set [6]: Redox activity of compound assessed as redox index at 100 uM in presence of 100 uM TCEP measured by H2DCFDA assay. Format: physicochemical. The gist of the method:
as §1

The target in data set [7] is Replicase polyprotein 1ab (Severe acute respiratory syndrome coronavirus 2) (UniProt P0DTD1). The experiment in a line: Inhibition of recombinant SARS-CoV-2 3CLpro expressed in Escherichia coli NiCo21(DE3) assessed as residual activity at 500 uM using DABCYL-KTSAVLQSGFRKME-EDANS as substrate preincubated for 30 mins followed by substrate addition and measured by FRET assay relative to control. The procedure, abridged: (§5)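 Kinetic fluorescence read-out of cleavage of a FRET substrate carrying a DABCYL–EDANS pair. Compounds were tested at 500–625 μM, and <50% residual activity was taken as the activity threshold. To exclude false positives, absorbance at the excitation and emission wavelengths and autofluorescence of the compounds were measured.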

The nature of data set [8]: Redox activity of compound assessed as redox index at 100 uM measured by HRP-PR assay. Format: physicochemical. The gist of the method:
as §3

In data set [9] the target is Replicase polyprotein 1ab (Severe acute respiratory syndrome coronavirus 2) (UniProt P0DTD1). Briefly: Inhibition of recombinant SARS-CoV-2 3CLpro expressed in Escherichia coli NiCo21(DE3) assessed as residual activity at 500 uM using DABCYL-KTSAVLQSGFRKME-EDANS as substrate preincubated for 30 mins in presence of 1mM DTT followed by substrate addition and measured by FRET assay relative to control. The gist of the method: as §5

Data set [10] concerns the target UDP-N-acetylglucosamine 1-carboxyvinyltransferase (Escherichia coli K-12) (UniProt P0A749). Briefly: Inhibition of recombinant Escherichia coli MurA assessed as residual activity at 500 uM using UDP-N-acetylglucosamine as substrate preincubated for 30 mins followed by substrate addition and measured by malachite green based colorimetric assay relative to control. The procedure, abridged: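 E. coli MurA at 500–625 μM with 30 min preincubation before substrate addition. Malachite green colorimetric read-out. Activity threshold was <50% residual activity.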

The nature of data set [11]: Redox activity of compound assessed as redox index at 1 uM measured by resazurin assay. Format: physicochemical. The procedure, abridged:
as §2

Data set [12] can be described thus: Aqueous stability of the compound at pH 7.4 measured after 60 mins by spectrophotometric analysis. Format: physicochemical. Conditions: buffer, pH 7.4, 1 h. The gist of the method:
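Followed by spectrophotometry as changes in the compound absorption spectrum over time in 50 mM Tris-HCl pH 7.4, 0.5 mM EDTA, read after 60 min in 96-well microplate format. Compounds with low absorbance were not evaluated.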

The target of data set [13] is UDP-N-acetylglucosamine 1-carboxyvinyltransferase (Escherichia coli K-12) (UniProt P0A749). Briefly: Inhibition of recombinant Escherichia coli MurA assessed as residual activity at 500 uM using UDP-N-acetylglucosamine as substrate and measured by malachite green based colorimetric assay relative to control. The procedure, abridged:
as §4

Data set [14] shares this target. Briefly: Inhibition of recombinant Escherichia coli MurA assessed as residual activity at 500 uM using UDP-N-acetylglucosamine as substrate preincubated for 30 mins in presence of 1 mM DTT followed by substrate addition and measured by malachite green based colorimetric assay relative to control.

Chain of UDP-N-acetylglucosamine 1-carboxyvinyltransferase (Escherichia coli K-12) (P0A749 whole entry): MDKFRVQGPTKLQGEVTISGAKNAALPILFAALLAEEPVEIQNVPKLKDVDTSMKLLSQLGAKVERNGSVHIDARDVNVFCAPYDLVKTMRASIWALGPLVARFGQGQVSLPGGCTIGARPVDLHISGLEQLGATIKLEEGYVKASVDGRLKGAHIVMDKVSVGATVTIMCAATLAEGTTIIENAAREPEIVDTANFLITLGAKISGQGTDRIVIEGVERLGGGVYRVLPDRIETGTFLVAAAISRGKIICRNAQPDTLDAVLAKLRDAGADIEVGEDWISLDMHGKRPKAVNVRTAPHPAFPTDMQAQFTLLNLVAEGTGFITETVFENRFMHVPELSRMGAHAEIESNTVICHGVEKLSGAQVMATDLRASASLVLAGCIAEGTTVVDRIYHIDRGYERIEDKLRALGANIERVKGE

For the molecule `Nc1nccs1` [AMINOTHIAZOLE], the Activity turned out to be 94.6% in data set [1]; 95% in data set [5]; 86.1% in data set [7]; 82.5% in [9]; 39.7% in data set [10]; 88% in [13]. Besides, the Activity in [14] came out at 105%. Also, the Activity_index was 0.8 in [2]; 0.9 in data set [3]; 1 in data set [4]; 0.9 in data set [6]; 1 in data set [8]; 0.9 in data set [11]. Further, in data set [12], the Stability result is given as “Stable”.

In the case of `COC(=O)C(=O)Nc1ncc(Br)s1`, the Activity in [1] worked out at 156%; in data set [5], 94%; in data set [7] it was 89.5%; in data set [9], 66.2%; in data set [10], 37.2%; in data set [13], 81.7%. Further, the Activity in [14] stood at 112%. Further, the Activity_index in [2] came to 0.8; in data set [3] it was 1.1; in data set [4], 1; in [6] it was 0.8; in [8] it was 1; in [11], 0.9. Moreover, the Stability entry in data set [12] was “Unstable”.

For `Nc1nnc(C(F)(F)F)s1`, the Activity was 142% in data set [1]; 100% in [5]; 66.8% in data set [7]; 82.9% in data set [9]; 18% in data set [10]; 56.9% in [13]. In addition, in data set [14], the Activity came out at 101%. Moreover, the Activity_index in data set [2] was 1; in data set [3], 1; in data set [4], 1; in data set [6], 0.9; in data set [8] it was 1; in data set [11], 0.9. In data set [12], the Stability result is given as “Stable”.

With `COC(=O)c1cnc(Br)s1`, the Activity was determined as 99.2% in data set [1]; 96% in data set [5]; 100% in [7]; 92.9% in data set [9]; 93% in data set [10]; 96.6% in [13]. The Activity in [14] was found to be 102%. Further, the Activity_index in data set [2] was 1; in data set [3] it was 1.1; in data set [4], 1; in data set [6], 1.1; in data set [8] it was 1; in [11] it was 1. In addition, the Stability entry in [12] was “Stable”.

With `COC(=O)c1csc(Br)n1`, the Activity is 88.2% in data set [1]; 95% in data set [5]; 73.7% in [7]; 68.6% in [9]; 117% in data set [10]; 106% in data set [13]. In addition, the Activity in data set [14] was found to be 104%. The Activity_index in [2] stood at 0.8; in data set [3] it was 0.8; in data set [4], 1; in data set [6] it was 0.9; in data set [8], 1; in [11], 1.4. Moreover, the Stability result in data set [12] is recorded as “Stable”.

Take `Nc1nc(-c2ccncc2)cs1`: the Activity was found to be 110% in data set [1]; 96% in [5]; 91.9% in data set [7]; 77.8% in data set [9]; 56.7% in [10]; 86.7% in [13]. The Activity in [14] worked out at 103%. The Activity_index was 1.1 in data set [2]; 1 in [3]; 1 in data set [4]; 1.2 in data set [6]; 0.8 in data set [8]; 1 in data set [11]. Further, the Stability entry in data set [12] is “Stable”.

For the molecule `O=C(O)c1csc(Br)n1`, the Activity in data set [1] came to 81.7%; in data set [5] it was 92%; in [7] it was 73.6%; in data set [9] it was 73.7%; in [10], 96%; in data set [13], 102%. Further, the Activity in data set [14] worked out at 101%. Moreover, the Activity_index is 1 in data set [2]; 0.9 in data set [3]; 1 in data set [4]; 1 in [6]; 1 in data set [8]; 0.9 in data set [11]. In addition, in data set [12], the Stability result is listed as “Stable”.

As to `O=C(O)c1nc(Br)cs1`, the Activity in data set [1] was determined as 111%; in [5] it was 84%; in [7], 88.3%; in data set [9], 85.1%; in [10], 90%; in [13], 97.3%. Moreover, in [14], the Activity was 106%. Further, the Activity_index in [2] came to 1; in data set [3] it was 0.9; in data set [4], 1; in data set [6] it was 0.9; in [8], 1; in data set [11] it was 0.9.

`Brc1cscn1`: the Activity in data set [1] worked out at 83.5%; in data set [5] it was 97%; in data set [7], 91.4%; in data set [9] it was 80.1%; in [10], 106%; in data set [13], 100%. For the same molecule, the Activity in data set [14] was 102%. Also, the Activity_index in data set [2] was found to be 0.8; in data set [3] it was 1; in data set [4], 1; in [6], 0.8; in data set [8], 1; in data set [11], 0.9.

With `CCOC(=O)Cc1csc(Br)n1`, the Activity was 89.6% in data set [1]; 95% in [5]; 72% in [7]; 70.8% in data set [9]; 66.7% in data set [10]; 86.7% in data set [13]. Further, the Activity_index in [2] was 1; in [3], 0.9; in data set [4], 1; in data set [6] it was 0.9; in [8], 1; in data set [11] it was 0.9.

Regarding `O=C(O)Cc1csc(Br)n1`, the Activity in data set [1] was 86.1%; in data set [5], 103%; in data set [7] it was 77.1%; in data set [9] it was 68.6%; in data set [10], 72.1%; in data set [13], 105%. Moreover, in [14], the Activity was determined as 106%. The Activity_index was found to be 0.9 in data set [2]; 1 in [3]; 1 in data set [4]; 1 in data set [6]; 1 in [8]; 0.9 in data set [11].

For `CC(=O)c1nc(C)cs1`, the Activity in data set [1] was determined as 136%; in data set [5], 92%; in data set [7], 106%; in data set [9] it was 78.4%; in [10], 93.9%; in data set [13], 102%. For the same molecule, the Activity in data set [14] amounted to 93.5%. Further, the Activity_index in data set [2] turned out to be 1; in data set [3], 0.9; in [4], 1; in data set [6], 0.8; in data set [8], 1; in data set [11] it was 0.9.
